In ChEMBL document CHEMBL1287703, “Essential structural features of TNF-α lectin-like domain derived peptides for activation of amiloride-sensitive sodium current in A549 cells” (J Med Chem, 2010):
Calls of active or inactive are those of the source. No cut-off for these calls is given here. Where a SMILES comes first, the peptide text is derived from it. Bridges are numbered along the chain shown (N, C = ends).

What was measured:
Format in all cases: cell-based
A549 [1] = experiment: Activation of amiloride-sensitive epithelial sodium channel in human A549 cells up to 480 nM at holding potential -100 to + 100 mV by whole cell patch clamp technique
How it was run: (§1)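 A549 cells (passages 80–90) were grown in DMEM/F12 with 10% FBS and 1% penicillin-streptomycin, then whole-cell patch-clamped at 19–22°C, 24–48 h after plating. After a 5 min equilibration, Eh was stepped from −100 to +100 mV in 20 mV steps, 1 min each. A 5 min control preceded cumulative bath peptide addition (3.5–480 nM final), with amiloride added at the end. EC50 was fitted at −100 mV.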

A549 [2] = experiment: Activation of amiloride-sensitive epithelial sodium channel in human A549 cells at 120 nM at holding potential -100 to + 100 mV by whole cell patch clamp technique; how it was run: as §1
A549 [3] = experiment: Activation of tetraethylammonium-sensitive potassium channel in human A549 cells at 120 nM at holding potential -100 mV by whole cell patch clamp technique

| Compound | Activity (A549 [1]) | Activity (A549 [2]) [%] | Activity (A549 [3]) [%] |
| --- | --- | --- | --- |
| C[C@@H]1NC(=O)CNC(=O)[C@H](CCC(=O)O)NC(=O)[C@@H]2CCCN2C(=O)[C@H]([C@H](C)O)NC(=O)[C@H](CCC(=O)O)NC(=O)[C@H](CCCNC(=N)N)NC(=O)[C@H](CCC(N)=O)NC(=O)CNC(=O)CCCCCCNC(=O)[C@H](Cc2ccc(O)cc2)NC(=O)[C@H](Cc2c[nH]c3ccccc23)NC(=O)[C@@H]2CCCN2C(=O)[C@H](CCCCN)NC(=O)[C@H](C)NC(=O)[C@H](CCC(=O)O)NC1=O | inactive | – | – |
| C[C@@H]1NC(=O)CNC(=O)[C@H](CCC(=O)O)NC(=O)[C@@H]2CCCN2C(=O)[C@H]([C@H](C)O)NC(=O)[C@H](CCC(=O)O)NC(=O)[C@H](CCCNC(=N)N)NC(=O)[C@H](CCC(N)=O)NC(=O)[C@@H](N)CSSC[C@@H](C(=O)O)NC(=O)CNC(=O)CNC(=O)[C@H](CCCCN)NC(=O)[C@H](C)NC(=O)[C@H](CCC(=O)O)NC1=O | inactive | – | – |
| C[C@@H]1NC(=O)CNC(=O)[C@H](CCC(=O)O)NC(=O)[C@@H]2CCCN2C(=O)[C@H]([C@H](C)O)NC(=O)[C@H](CCC(=O)O)NC(=O)[C@H](CCCNC(=N)N)NC(=O)[C@H](CCC(N)=O)NC(=O)CNC(=O)CCCNC(=O)CNC(=O)[C@H](Cc2ccc(O)cc2)NC(=O)[C@H](Cc2c[nH]c3ccccc23)NC(=O)[C@@H]2CCCN2C(=O)[C@H](CCCCN)NC(=O)[C@H](C)NC(=O)[C@H](CCC(=O)O)NC1=O | inactive | – | – |
| C[C@@H]1NC(=O)CNC(=O)[C@H](CCC(=O)O)NC(=O)[C@@H]2CCCN2C(=O)[C@H]([C@H](C)O)NC(=O)[C@H](CCC(=O)O)NC(=O)[C@H](CCCNC(=N)N)NC(=O)[C@H](CCC(N)=O)NC(=O)CNC(=O)CCCCCNC(=O)CNC(=O)[C@H](Cc2ccc(O)cc2)NC(=O)[C@H](Cc2c[nH]c3ccccc23)NC(=O)[C@@H]2CCCN2C(=O)[C@H](CCCCN)NC(=O)[C@H](C)NC(=O)[C@H](CCC(=O)O)NC1=O | inactive | – | – |
| C[C@@H]1NC(=O)CNC(=O)[C@H](C)NC(=O)[C@@H]2CCCN2C(=O)[C@H](C)NC(=O)[C@H](CCC(=O)O)NC(=O)[C@H](CCCNC(=N)N)NC(=O)[C@H](CCC(N)=O)NC(=O)CNC(=O)[C@@H](N)CSSC[C@@H](C(=O)O)NC(=O)[C@H](Cc2ccc(O)cc2)NC(=O)[C@H](Cc2c[nH]c3ccccc23)NC(=O)[C@@H]2CCCN2C(=O)[C@H](CCCCN)NC(=O)[C@H](C)NC(=O)[C@H](C)NC1=O (H-CGQREAPAGAAAKPWYC-OH; disulfide 1-17) | inactive | – | – |
| C[C@@H]1NC(=O)CNC(=O)[C@H](CCC(=O)O)NC(=O)[C@@H]2CCCN2C(=O)[C@H]([C@H](C)O)NC(=O)[C@H](CCC(=O)O)NC(=O)[C@H](CCCNC(=N)N)NC(=O)[C@H](CCC(N)=O)NC(=O)CNC(=O)[C@@H](N)CSSC[C@@H](C(=O)O)NC(=O)[C@H](Cc2ccc(O)cc2)NC(=O)[C@H](Cc2c[nH]c3ccccc23)NC(=O)[C@@H]2CCCN2C(=O)[C@H](CCCCN)NC(=O)[C@H](C)NC(=O)[C@H](CCC(=O)O)NC1=O | – | 99.4 | 0.6 |
